Consider 21 molecules from ChEMBL document CHEMBL4014317, “Urinary Tract Infection: Which Conformation of the Bacterial Lectin FimH Is Therapeutically Relevant?” (J Med Chem, 2017).

Data set [1] in a line: Kinetic solubility of compound in pH 7.4 buffer after 15 hrs. The data set is classed as physicochemical. Conditions: read-out: Kinetic_solubility. The essentials: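 DMSO stock (100 mM) was diluted into aqueous universal buffer pH 7.4 to 1 mM final (1% DMSO), in triplicate. After 15 h, solutions were filtered and mixed 1:1 with 1-propanol. Dissolved amount was quantified by UV (190–500 nm) against reference spectra at 0.167 mM in buffer/propanol.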

Data set [2] can be described thus: Competitive binding affinity to full length 6His-tagged recombinant Escherichia coli FimH CRD expressed in Escherichia coli HM125 after 1 hr in presence of fluorescence labelled N-(2-(3-(3',6'-dihydroxy-3-oxo-3H-spiro[isobenzofuran-1,9'-xanthene]-5-yl)thioureido)ethyl)-4-methylbenzamide by fluorescence polarization assay. The method, boiled down: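 Full-length FimH was stabilized by FimG donor-strand peptide complementation. Serially diluted competitor was titrated into 300 nM FimHFL plus 10 nM fluorescent ligand in 20 mM HEPES pH 7.4, 150 mM NaCl, 50 μg/mL BSA. Mixtures were incubated ≥1 h at rt, and FP was read at excitation 485 nm and emission 528 nm. KD came from an equilibrium competition fit, n = 1.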

Data set [3] in a line: Competitive binding affinity to 6His-tagged recombinant Escherichia coli FimH lectin domain expressed in Escherichia coli HM125 after 24 hrs in presence of fluorescence labelled N-(2-(3-(3',6'-dihydroxy-3-oxo-3H-spiro[isobenzofuran-1,9'-xanthene]-5-yl)thioureido)ethyl)-4-methylbenzamide by fluorescence polarization assay. The method, boiled down:
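FimH lectin domain (His6-tagged via thrombin site) was expressed in E. coli HM125 and affinity-purified. Serially diluted competitor was added to 50 nM protein plus 50 nM fluorescent ligand in 20 mM HEPES pH 7.4, 150 mM NaCl, 50 μg/mL BSA. Mixtures were incubated ≥24 h at equilibrium, and FP was read at 485/528 nm. KD came from an equilibrium competition fit, n = 3, SD.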
Background: Fluorescence polarisation rises when a labelled molecule tumbles more slowly, as on binding a larger partner.

Data set [4] is described as follows: 1-octanol/water partition coefficient, log D of the compound at 1 uM at pH 7.4 after 2 hrs by LC-MS analysis. Format: physicochemical.
Data set [5] in a line: Binding affinity to full length 6His-tagged recombinant Escherichia coli FimH CRD expressed in Escherichia coli HM125 by isothermal titration calorimetry. The method, boiled down: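 FimHFL was coexpressed with FimC in E. coli HM125, and FimC was displaced by a FimG donor-strand peptide to give a stable construct. Buffer was 20 mM HEPES pH 7.4, 150 mM NaCl, with protein extensively dialyzed against it. Ligand (200–600 μM) was titrated into 20.3–62.1 μM protein in 1.5–2 μL injections at rt, single run. Isotherms were integrated automatically.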
Background: ITC needs no label: the signal is the heat of the interaction.

Data set [6] deals with Escherichia coli. In words: Selectivity ratio of Kd for full length 6His-tagged recombinant Escherichia coli FimH CRD expressed in Escherichia coli HM125 to Kd for 6His-tagged recombinant Escherichia coli FimH lectin domain expressed in Escherichia coli HM125. The method, boiled down: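 Competitive FP, with Kd for each construct and the ratio taken as FimHFL/FimHLD. FimHFL was stabilised by donor-strand (DsG) complementation, run at 300 nM with 10 nM tracer for ≥1 h. FimHLD and tracer were equimolar at 50 nM, ≥24 h. Buffer: 20 mM HEPES pH 7.4, 150 mM NaCl, 50 μg/mL BSA; rt. Ex 485/em 528 nm, equilibrium competition fit; FL n=1, LD n=3.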

≈ marks a conversion by molar mass, not a printed value.

The Kd is the constant that tells how readily two partners part at equilibrium. In the case of `OC[C@H]1O[C@H](Oc2ccc(-c3ccc(Cl)c(C(F)(F)F)c3)cc2Cl)[C@@H](O)[C@@H](O)[C@@H]1O`, the solubility kinetic at 15 h in data set [1] is 1 µg/mL (≈ 2.13 µM). Also, the Kd in data set [2] was 377 nM; in data set [3], 5.7 nM.
As usually defined, the logD is the decadic logarithm of the distribution of all forms, ionised or not, between an organic phase and buffer at a given pH. A lower logD goes with a more hydrophilic compound. As for `OC[C@H]1O[C@H](Oc2ccc(-c3ccc(C(F)(F)F)cc3)cc2Cl)[C@@H](O)[C@@H](O)[C@@H]1O`, the solubility kinetic at 15 h in data set [1] came out at 22 µg/mL (≈ 50.6 µM). Besides, the Kd in data set [2] is 415 nM; in data set [3] it was 3.9 nM. In data set [4], this molecule displayed a logD at 2 h, 1 µM of 3.4.
As for `OC[C@H]1O[C@H](Oc2ccc(-c3ccc(Cl)cc3)cc2Cl)[C@@H](O)[C@@H](O)[C@@H]1O`, in data set [1], the solubility kinetic at 15 h was determined as 3.5 µg/mL (≈ 8.72 µM). Further, the Kd in data set [2] was found to be 251 nM; in data set [3], 3.9 nM. The molecule also displayed a logD at 2 h, 1 µM in data set [4] of 3.3.
For `OC[C@H]1O[C@H](Oc2ccc(-c3ccccc3Cl)cc2Cl)[C@@H](O)[C@@H](O)[C@@H]1O`, the solubility kinetic at 15 h in data set [1] amounted to 28 µg/mL (≈ 69.8 µM). Moreover, the Kd in data set [2] came to 434 nM; in data set [3] it was 2.6 nM. In data set [4], this molecule had a pH-dependent lipophilicity (logD) at 2 h, 1 µM of 3.1.
As to `OC[C@H]1O[C@H](Oc2ccc(-c3ccccc3)cc2Cl)[C@@H](O)[C@@H](O)[C@@H]1O`, the solubility kinetic at 15 h in data set [1] was 5.5 µg/mL (≈ 15 µM). The Kd is 458 nM in data set [2] and 2.8 nM in data set [3]. The molecule further showed a logD at 2 h, 1 µM in data set [4] of 2.6.
Turning to `O=[N+]([O-])c1ccc(-c2ccc(O[C@H]3O[C@H](CO)[C@@H](O)[C@H](O)[C@@H]3O)c(Cl)c2)cc1`, in data set [1], the solubility kinetic at 15 h amounted to 117 µg/mL (≈ 284 µM). In addition, the Kd came to 140 nM in data set [2] and 0.5 nM in data set [3]. The same molecule displayed a log distribution coefficient (logD) at 2 h, 1 µM in data set [4] of 2.3.
Regarding `OC[C@H]1O[C@H](Oc2ccc(-c3cccc(C(F)(F)F)c3)cc2Cl)[C@@H](O)[C@@H](O)[C@@H]1O`, the solubility kinetic at 15 h in data set [1] came out at 36 µg/mL (≈ 82.8 µM). Also, the Kd came to 575 nM in data set [2] and 3.3 nM in data set [3]. The same molecule yielded a logD at 2 h, 1 µM in data set [4] of 3.3.
In the case of `N#Cc1cccc(-c2ccc(O[C@H]3O[C@H](CO)[C@@H](O)[C@H](O)[C@@H]3O)c(Cl)c2)c1`, the solubility kinetic at 15 h in data set [1] stood at 227 µg/mL (≈ 579 µM). In addition, the Kd amounted to 85.9 nM in data set [2] and 0.3 nM in data set [3]. The molecule also showed a logD at 2 h, 1 µM in data set [4] of 2.1.
Consider `COc1ccc(-c2ccc(O[C@H]3O[C@H](CO)[C@@H](O)[C@H](O)[C@@H]3O)c(Cl)c2)cc1`, for which, in data set [1], the solubility kinetic at 15 h worked out at 3.8 µg/mL (≈ 9.58 µM). Besides, the Kd was found to be 344 nM in data set [2] and 2 nM in data set [3]. Besides, in data set [4], the logD at 2 h, 1 µM was determined as 2.7.
As to `OC[C@H]1O[C@H](Oc2ccc(-c3ccc(Cl)cc3Cl)cc2Cl)[C@@H](O)[C@@H](O)[C@@H]1O`, in data set [1], the solubility kinetic at 15 h is 8 µg/mL (≈ 18.4 µM). The values for the Kd in data set [2] and in data set [3] were 465 nM and 2.8 nM, respectively.
For `Cc1ccc(-c2ccc(O[C@H]3O[C@H](CO)[C@@H](O)[C@H](O)[C@@H]3O)c(Cl)c2)cc1`, the solubility kinetic at 15 h in data set [1] turned out to be 7.4 µg/mL (≈ 19.4 µM). The equilibrium dissociation constant (Kd) in data set [2] is 297 nM; in data set [3], 2.7 nM. In data set [4], the logD at 2 h, 1 µM was 3.3.
`CCCCCCCO[C@H]1O[C@H](CO)[C@@H](O)[C@H](O)[C@@H]1O`: the solubility kinetic at 15 h in data set [1] is more than 3000 µg/mL. Further, the Kd turned out to be 3200 nM in data set [5] and 3600 nM in data set [2]. Further, the Selectivity ratio in data set [6] stood at 100. The logD at 2 h, 1 µM in data set [4] came out at 1.7.
On to `Cc1ccc(C(=O)NCCNC(=S)Nc2ccc3c(c2)C(=O)OC32c3ccc(O)cc3Oc3cc(O)ccc32)cc1`, for which, in data set [2], the Kd is 137 nM.
Consider `CC(=O)c1ccc(-c2ccc(O[C@H]3O[C@H](CO)[C@@H](O)[C@H](O)[C@@H]3O)c(Cl)c2)cc1`, for which, in data set [1], the solubility kinetic at 15 h was 16 µg/mL (≈ 39.1 µM). Moreover, the Kd in data set [2] was found to be 98.6 nM; in data set [3], 0.3 nM. Besides, the log distribution coefficient (logD) at 2 h, 1 µM in data set [4] stood at 2.1.
Regarding `OC[C@H]1O[C@H](Oc2ccc(-c3ccc(Cl)c(Cl)c3)cc2Cl)[C@@H](O)[C@@H](O)[C@@H]1O`, in data set [1], the solubility kinetic at 15 h worked out at 2.3 µg/mL (≈ 5.28 µM). For the same molecule, the results for the Kd in data set [2] and in data set [3] were 692 nM and 4.3 nM, respectively.
On to `COc1ccccc1-c1ccc(O[C@H]2O[C@H](CO)[C@@H](O)[C@H](O)[C@@H]2O)c(Cl)c1`, for which, in data set [1], the solubility kinetic at 15 h was more than 280 µg/mL. Also, the values for the dissociation constant Kd in data set [2] and in data set [3] were 391 nM and 2.3 nM, respectively. This molecule registered a logD at 2 h, 1 µM in data set [4] of 2.4.
On the same counts, the results for `OC[C@H]1O[C@H](Oc2ccc(-c3cccc(Cl)c3)cc2Cl)[C@@H](O)[C@@H](O)[C@@H]1O` are 5.7 µg/mL (≈ 14.2 µM), 353 nM, 2.3 nM and 3.2.
The corresponding values for `Cc1ccccc1-c1ccc(O[C@H]2O[C@H](CO)[C@@H](O)[C@H](O)[C@@H]2O)c(Cl)c1` are 135 µg/mL (≈ 354 µM), 436 nM, 2.5 nM and 2.9.
`N#Cc1ccc(-c2ccc(O[C@H]3O[C@H](CO)[C@@H](O)[C@H](O)[C@@H]3O)c(Cl)c2)cc1`: the Kd is 130 nM in data set [5] and 83.8 nM in data set [2].
As for `O=[N+]([O-])c1cccc(-c2ccc(O[C@H]3O[C@H](CO)[C@@H](O)[C@H](O)[C@@H]3O)c(Cl)c2)c1`, in data set [1], the solubility kinetic at 15 h turned out to be 23 µg/mL (≈ 55.9 µM). In addition, the Kd in data set [2] was 39.1 nM; in data set [3], 0.1 nM. The logD at 2 h, 1 µM in data set [4] is 2.4.
With `Cc1cccc(-c2ccc(O[C@H]3O[C@H](CO)[C@@H](O)[C@H](O)[C@@H]3O)c(Cl)c2)c1`, the solubility kinetic at 15 h in data set [1] was found to be 7.1 µg/mL (≈ 18.6 µM). Further, the Kd came to 380 nM in data set [2] and 1.7 nM in data set [3]. In data set [4], this molecule returned a logD at 2 h, 1 µM of 3.
